# Only some compounds are listed: those with a hit (about 1.9% of all), similar ones and a draw of the others.
# LEDGF integ inh: blockers of LEDGF/p75-dependent integrase strand transfer – biochemical, TR-FRET, high throughput, primary screen. TR-FRET IN-LEDGF/p75 DNA integration, Eu/Cy5. inhibition, % at 3.7 µM. 370,000 compounds, 0.64% hits. AID 743269, 2014;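 active = inhibition above the screen-wide mean plus 3 SD, cut at about 13% in these data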;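 also: signal is the Cy5 over europium emission ratio at 671 and 618 nm; 0% = plate median of compound wells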
# NSD2 HMT inh: NSD2 histone methyltransferase inhibitors, primary screen, biochemical, AlphaScreen, single concentration, set 2; Histone-lysine N-methyltransferase NSD2 (Homo sapiens), O96028; NSD2 peptide methylation, 120 min; inhibition, % at 12.5 µM; 310,000 compounds, 0.54% hits; AID 743445, 2014; in the data active = inhibition above about 50%
# TDP2 absorb: human TDP2 enzyme inhibitors, primary screen, biochemical, epi absorbance, recombinant enzyme; Tyrosyl-DNA phosphodiesterase 2 (Homo sapiens), O95551; T5PNP hydrolysis, p-nitrophenol absorbance 415 nm; inhibition, % at 12.8 µM; 370,000 compounds, 0.34% hits; AID 720702, 2013;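 active = inhibition above the mean of all tested compounds plus 3 SD, set per campaign, cut at about 25% in these data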;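 also: 0% = DMSO with enzyme and 100% = buffer with substrate but no TDP2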
#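 Read-out basis: percent inhibition. System: recombinant human TDP2. Buffer or medium: Mg2+-containing Tris-HCl buffer, pH 7.5. Repeats: single replicate. Timing: reaction 2 h, 37 °C. Benchmarks: high control without enzyme, low control DMSO plus TDP2. Probe or stimulus: 5 mM T5PNP. Doses: 12.8 µM only. Measured by: epi absorbance of p-nitrophenol freed from T5PNP by hydrolysis.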
# MBD2 DNA inh: inhibitors of MBD2 binding to methylated DNA, primary screen, biochemical, TR-FRET, DNA-binding domain, human | Methyl-CpG-binding domain protein 2 (Homo sapiens), Q9UBB5 | MBD2 binding to methylated oligonucleotide | inhibition, % at 4.4 µM | 370,000 compounds, 0.31% hits | AID 686964, 2013; in the data active = inhibition above about 13%
# Target sequence (Q9UBB5 whole entry, looked up, the tested form may be a part): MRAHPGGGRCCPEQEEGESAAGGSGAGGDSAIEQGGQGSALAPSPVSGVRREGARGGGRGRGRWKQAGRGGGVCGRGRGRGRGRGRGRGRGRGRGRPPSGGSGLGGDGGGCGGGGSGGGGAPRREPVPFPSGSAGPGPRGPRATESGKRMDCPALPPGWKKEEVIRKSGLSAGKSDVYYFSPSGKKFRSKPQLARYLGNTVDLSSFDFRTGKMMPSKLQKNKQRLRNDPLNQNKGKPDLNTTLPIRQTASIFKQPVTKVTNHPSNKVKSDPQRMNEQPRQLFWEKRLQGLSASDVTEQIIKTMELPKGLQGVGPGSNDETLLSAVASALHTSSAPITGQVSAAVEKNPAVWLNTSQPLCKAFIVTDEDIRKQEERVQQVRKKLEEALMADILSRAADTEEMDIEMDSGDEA
# Casp6 inh: human caspase-6 inhibitors, primary screen, biochemical, VEID-R110 fluorescence, single point, set 2; P55212; purified caspase-6, Z-VEID-R110 cleavage fluorescence; inhibition, % at 12.5 µM; 350,000 compounds, 0.53% hits; AID 686996, 2013;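 active = mean inhibition across replicates at least about 35%, with every replicate also reaching that limit, limit read from the data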;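 also: 0% = median of neutral control wells and 100% = no fluorescence left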
# Target sequence (P55212 24-179 limits assumed): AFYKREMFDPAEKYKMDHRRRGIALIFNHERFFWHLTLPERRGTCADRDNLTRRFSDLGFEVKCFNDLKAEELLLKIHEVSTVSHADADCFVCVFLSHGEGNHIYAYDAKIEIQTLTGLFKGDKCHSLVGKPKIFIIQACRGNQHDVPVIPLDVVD
# Target sequence (P55212 194-293 limits assumed): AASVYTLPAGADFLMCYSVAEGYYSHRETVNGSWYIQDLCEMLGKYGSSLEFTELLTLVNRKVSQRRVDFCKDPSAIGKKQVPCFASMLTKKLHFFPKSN
# UHRF1 binding: UHRF1 methylated DNA binding inhibitors, primary screen, counter-screen for MBD2 inhibitor project, biochemical, TR-FRET, human UHRF1, single concentration; E3 ubiquitin-protein ligase UHRF1 (Homo sapiens), Q96T88; UHRF1 binding to methylated oligo; inhibition, % at 4.4 µM; 370,000 compounds, 0.75% hits; in the data active = inhibition above about 21%;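 also: UHRF1 SRA domain binding a hemimethylated CpG hairpin DNA probe; 0% = median of test compound wells and 100% = reference inhibitor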
# Starred values were filed as active, the others as inactive; . = no result shown.
SMILES,LEDGF integ inh,NSD2 HMT inh,TDP2 absorb,MBD2 DNA inh,Casp6 inh,UHRF1 binding
C[C@@H]1CN([C@H](C)CO)C(=O)c2cc(NS(=O)(=O)c3cn(C)cn3)ccc2O[C@@H](C)CCCCO[C@H]1CN(C)C(=O)Nc1ccccc1,.,.,.,.,-2,.
C[C@H](CO)N1C[C@H](C)[C@H](CN(C)C(=O)CCCN(C)C)OCc2cn(nn2)CCCC1=O,.,.,.,.,-1,.
CNC[C@@H]1Oc2cc(C#CCOC)ccc2S(=O)(=O)N([C@@H](C)CO)C[C@H]1C,.,.,.,.,3,.
COc1ccc(N2CCN(C(=O)c3oc4ccccc4c3NC(=O)Cc3cccc(OC)c3)CC2)cc1,4,-1,4,4,2,24*
O=C1Nc2cc(Cl)cnc2N2CCCC12 (stereo not drawn),5,.,4,0,40*,-6
CCN1CCN(C(=O)c2ccc(CS(=O)(=O)Cc3ccccc3Cl)o2)CC1,3,5,5,1,63*,2
CCOC(=O)C1(CCOC)CCN(C(=O)c2ccccc2-c2cccc(C)c2)CC1,1,-1,-20,4,0,23*
CSc1ccccc1NC(=O)CN(C)C(=O)Cc1c[nH]c2ccccc12,2,.,14,-1,2,-1
COC(=O)c1ccc2nc(-c3cccc(Cl)c3)c(Cc3cccc(F)c3)n2c1,8,.,4,2,0,19
COc1ccc(OCc2nnc(SCC(=O)NC3CCCCC3)o2)cc1,1,0,12,-3,-6,1
CCOc1ccc(C(=O)NCC(C)NC(=O)c2ccc(OCC)cc2)cc1 (stereo not drawn),4,15,-25,6,4,24*
C[C@H](CO)N1C[C@H](C)[C@H](CN(C)S(C)(=O)=O)Oc2ccc(NC(=O)NC3CCCCC3)cc2CC1=O,.,.,.,.,0,.
CCOC(=O)CSc1nsc(SCC(=O)OCC)c1C#N,-2,1,3,2,.,0
CCOC(=O)NC(=O)CSc1ccc(S(=O)(=O)N2CCCCC2)cn1,2,-1,0,3,2,1
COc1ccc(OC)c(NC(=O)Nc2c(O)ccc3ccccc23)c1,4,5,3,-9,2,-4
C[C@H](CO)N1C[C@H](C)[C@@H](CN(C)C)Oc2ncc(C#CC3(O)CCCC3)cc2C1=O,.,.,.,.,-2,.
Cc1cccc(O)c1C,1,.,3,-1,-1,0
COCc1c(C(N)=O)nnn1-c1nonc1N,4,-1,-6,1,.,32*
O=C1NN(c2ccc(Cl)c(Cl)c2)C(=O)/C1=C/c1ccc(-c2ccccc2C(=O)O)o1,1,16,0,4,37*,7
O=C(COc1ccccc1)NCCSCc1ccccc1Cl,4,-1,-5,-5,-1,-2
O=C(NCC(=O)N1CC=C(c2ccccc2)CC1)c1ccccc1Br,-2,-3,0,4,80*,2
CC1CCN(CCCNC(=O)COc2cc(=O)n(C)c3ccccc23)CC1,0,-2,13,-3,78*,-1
CN(CC(=O)Nc1c(Cl)cccc1Cl)C(=O)C1CSC2(C)CCC(=O)N12 (stereo not drawn),1,-1,-5,1,-1,-1
CC(C)c1ccc(-c2nnc(SCC(=O)NC3CC3)n2C)cc1,-7,-2,-3,3,53*,4
C[C@H]1Cn2cnc(C(=O)Nc3ccc(CNC(=O)OC(C)(C)C)cc3)c2C(=O)N1,0,.,-1,-4,-3,1
SMILES,LEDGF integ inh,NSD2 HMT inh,TDP2 absorb,MBD2 DNA inh,Casp6 inh,UHRF1 binding
C/C(=N\Nc1ccc(C(=O)O)cc1)c1ccc(Br)cc1,0,10,19,8,43*,22*
C=CCn1c(N)c(C(=O)OC(C)(C)C)c2nc3ccccc3nc21,0,-10,7,-6,.,-10
O=C(O)c1cccc(N2C(=O)/C(=C/c3ccc(SCc4ccc(Cl)cc4)o3)SC2=S)c1,60*,112*,17,40*,72*,89*
O=C(O)c1ccccc1NS(=O)(=O)c1ccc(N/N=C/c2cccc(O)c2O)c([N+](=O)[O-])c1,3,29,5,-5,60*,1
CN(C)C(=O)C[C@H]1C[C@@H]2c3cc(NC(=O)NC4CCCC4)ccc3O[C@@H]2[C@H](CO)O1,.,.,.,.,3,.
C[C@H]1CN([C@@H](C)CO)C(=O)c2cccc(NS(C)(=O)=O)c2O[C@@H]1CN(C)C(=O)Nc1ccc2c(c1)OCO2,.,.,.,.,-1,.
Cc1cccc(N=Cc2cc3c(cc2[N+](=O)[O-])OCO3)c1,14*,-1,7,-6,.,-5
CN(C)CC(=O)Nc1ccc2c(c1)[C@H]1C[C@H](CC(=O)N(C)C)O[C@H](CO)[C@H]1O2,.,.,.,.,1,.
Cc1ccc(-n2c3c(c(=O)[nH]c2=O)C(NS(=O)(=O)c2ccc(C)cc2)(C(F)(F)F)C(=O)N3)cc1 (stereo not drawn),6,.,-14,3,.,18
CC(=O)CCS(=O)(=O)c1ccc(NC(C)=O)cc1,-2,0,-12,-1,.,3
C[C@H]1CN([C@@H](C)CO)C(=O)c2c(c3ccccc3n2C)-c2ccccc2CO[C@@H]1CN(C)Cc1cccc(C(F)(F)F)c1,.,.,.,.,-1,.
C[C@H](CO)N1C[C@H](C)[C@H](CN(C)Cc2ccncc2)OCCCC[C@H](C)Oc2ccc(N(C)C)cc2C1=O,.,.,.,.,2,.
CC(C)CC#Cc1ccc2c(c1)O[C@@H](CN(C)C(=O)CN(C)C)[C@@H](C)CN([C@H](C)CO)S2(=O)=O,.,.,.,.,4,.
CC(=O)c1ccc(N(C(=O)CNC(=O)c2ccco2)C(C(=O)NC2CCCC2)c2ccc(C)o2)cc1 (stereo not drawn),-2,2,-2,-1,1,-1
COc1ccccc1C#Cc1ccc2c(c1)O[C@@H](CN(C)C)[C@H](C)CN([C@@H](C)CO)S2(=O)=O,.,.,.,.,-1,.
COc1ccc(-c2nc3ccc(C)cn3c2CC2CCCCC2)cc1OC,1,.,10,9,0,22*
O=C(CN1c2cccc3cccc(c23)S1(=O)=O)Nc1ccccc1,7,2,-3,-9,1,69*

# Screening data: PubChem BioAssay, several laboratories
